The source made the active and inactive calls. No cut-off for these calls is given here.
What was measured:
A549 [1] = test: Resistance index, ratio of IC50 for human A549-T12 cells to IC50 for human A549 cells; assay type: functional
Procedure, shortened: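 Mean ± SE of at least three independent experiments. Resistance ratio = IC50 in resistant line/IC50 in nonresistant line.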

HeLa [2] = test: Induction of apoptosis in human HeLa cells assessed as mitochondrial membrane depolarization at 10 to 100 nM by JC-1 staining; assay type: functional, cell-based; conditions: TDE = time-dependent effect
Procedure, shortened: (§1)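 HeLa cells treated 24 or 48 h, then stained with the potentiometric dye JC-1. Proportion of cells with depolarised mitochondria read by flow cytometry. Mean ± SEM of three independent experiments.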

CCRF-CEM [3] = test: Resistance index, ratio of IC50 for human CEM/VBL100 cells to IC50 for human CEM cells; assay type: functional
Procedure, shortened: (§2)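 MTT viability test: 8 × 10^3 cells per well settled 18 h at 37 °C, 5% CO2, then given fresh medium with compound (from 10 mM DMSO stocks, final DMSO ≤0.25%) for 72 h. […] CEMVbl-100 is a vinblastine-selected P-gp line; LoVoDoxo is grown in Ham's F12 with 0.1 μg/mL doxorubicin. Resistance index = resistant IC50/parental IC50.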

HeLa [4] = test: Induction of apoptosis in human HeLa cells assessed as ROS production at 10 to 100 nM after 24 to 48 hrs by HE staining-based flow cytometry relative to control; assay type: functional, cell-based
Procedure, shortened: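 HeLa cells treated 24 or 48 h, then stained with H2-DCFDA or hydroethidine. ROS read by flow cytometry against untreated control. Mean ± SEM of three independent experiments.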

[5] = Selectivity ratio of IC50 for human CEM cells to IC50 for human PHA-stimulated PBL cells; assay type: ADME, cell-based; conditions: CEM cells and PHA-stimulated PBL cells, read-out: Ratio IC50
A549 [6] = test: Ratio of Combretastatin A-4 IC50 to compound IC50 for human A549 cells; assay type: functional
MCF7 [7] = test: Cytotoxicity against human MCF7 cells after 72 hrs by MTT assay; assay type: functional, cell-based; conditions: MCF7, 72 h
HeLa [8] = test: Cell cycle arrest in human HeLa cells assessed as variation in cyclin B expression at 10 to 100 nM after 24 to 48 hrs by Western Blot analysis; assay type: functional, cell-based
Procedure, shortened: (§3)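 HeLa cells exposed to 10 or 100 nM for 24 or 48 h, washed in ice-cold PBS, lysed on ice 30 min, spun at 15000g at 4 °C. 20 μg protein run on 7.5–15% SDS–PAGE, blotted to PVDF, blocked overnight at 4 °C. Primary antibodies 2 h at room temperature, peroxidase secondary 60 min, ECL detection, β-actin reprobe as loading control.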

HT-29 [9] = test: Cell cycle arrest in human HT-29 cells assessed as accumulation at G2/M phase at 20 nM after 24 hrs by propidium iodide staining-based flow cytometry; assay type: functional
Procedure, shortened: (§4)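 Jurkat, HT-29 and HeLa cells in exponential growth (5 × 10^5 cells) treated 24 h at a range of concentrations. Fixed in ice-cold 70% ethanol, lysed with buffer containing RNase A and 0.1% Triton X-100, stained with propidium iodide. DNA content read by flow cytometry and the percentage of cells per cycle phase derived from DNA histograms.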

CCRF-CEM [10] = test: Cytotoxicity against human CEM cells after 72 hrs by MTT assay; assay type: functional, cell-based; procedure, shortened: as §2
[11] = Cytotoxicity against human CEM/VBL100 cells after 72 hrs by MTT assay; assay type: functional, cell-based; conditions: CEM/VBL100, 72 h; procedure, shortened: as §2
HeLa [12] = test: Induction of apoptosis in human HeLa cells assessed as survivin phosphorylation on Thr32 after 24 to 48 hrs by Western Blot analysis; assay type: functional, cell-based; procedure, shortened: as §3
Mus musculus = test: Toxicity in Balb/c mouse xenografted with mouse BNL 1ME A.7R.1 cells assessed as decrease in body weight at 5 mg/kg, ip; assay type: organism-based; design: dose 5 mg/kg, route intraperitoneal; conditions: in vivo
Procedure, shortened: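 Male Balb/c mice, 8 weeks old, given 10^7 syngeneic BNL 1ME A.7R.1 hepatoma cells subcutaneously in the dorsal region in 200 μL PBS. Randomised to groups of five. Dosed intraperitoneally once daily for 7 days at 5 mg/kg in 0.9% NaCl with 5% PEG 400 and 0.5% Tween 80, against vehicle and CA-4P. Tumours measured daily by caliper, V = AB2/2; body weight recorded. Mean ± SEM.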

HeLa [13] = test: Induction of apoptosis in human HeLa cells assessed as Bcl-XL phosphorylation at 10 to 100 nM after 24 to 48 hrs by Western Blot analysis; assay type: functional, cell-based; procedure, shortened: as §3
Bos taurus [14] = species: Bos taurus; test: Displacement of [3H]colchicine from bovine brain tubulin at 5 uM after 20 mins by turbidimetric analysis
Jurkat [15] = test: Ratio of Combretastatin A-4 IC50 to compound IC50 for human Jurkat cells; assay type: functional
HeLa [16] = test: Induction of apoptosis in human HeLa cells assessed as mitochondrial membrane depolarization after 24 to 48 hrs by JC-1 staining; assay type: functional, cell-based; procedure, shortened: as §1
HeLa [17] = test: Induction of apoptosis in human HeLa cells assessed as reduction of Xiap expression at 10 nM after 24 hrs by Western Blot analysis; assay type: functional, cell-based; procedure, shortened: as §3
MCF7 [18] = test: Ratio of Combretastatin A-4 IC50 to compound IC50 for human MCF7 cells; assay type: functional
HeLa [19] = test: Induction of apoptosis in human HeLa cells assessed as PARP cleavage at 10 nM after 24 hrs by Western Blot analysis; assay type: functional, cell-based; procedure, shortened: as §3
Jurkat [20] = test: Cell cycle arrest in human Jurkat cells assessed as accumulation at G2/M phase after 24 hrs by propidium iodide staining-based flow cytometry; assay type: functional; procedure, shortened: as §4
HT-29 [21] = test: Cell cycle arrest in human HT-29 cells assessed as accumulation at G2/M phase at >20 nM after 24 hrs by propidium iodide staining-based flow cytometry; assay type: functional; procedure, shortened: as §4
Jurkat [22] = test: Cell cycle arrest in human Jurkat cells assessed as accumulation at G2/M phase at >20 nM after 24 hrs by propidium iodide staining-based flow cytometry; assay type: functional; procedure, shortened: as §4
Bos taurus [23] = species: Bos taurus; test: Displacement of [3H]colchicine from bovine brain tubulin at 1 uM after 20 mins by turbidimetric analysis
HT-29 [24] = test: Cell cycle arrest in human HT-29 cells assessed as accumulation at G2/M phase after 24 hrs by propidium iodide staining-based flow cytometry; assay type: functional; procedure, shortened: as §4
HeLa [25] = test: Cell cycle arrest in human HeLa cells assessed as accumulation at G2/M phase at 20 nM after 24 hrs by propidium iodide staining-based flow cytometry; assay type: functional; procedure, shortened: as §4
HeLa [26] = test: Cytotoxicity against human HeLa cells after 72 hrs by MTT assay; assay type: functional, cell-based
HeLa [27] = test: Induction of apoptosis in human HeLa cells assessed as caspase-3 cleavage at 10 to 100 nM after 24 to 48 hrs by Western Blot analysis; assay type: functional, cell-based; procedure, shortened: as §3
HL-60 = test: Ratio of Combretastatin A-4 IC50 to compound IC50 for human HL60 cells; assay type: functional

COC(=O)c1sc2cc(OC)ccc2c1Nc1cc(OC)c(OC)c(OC)c1
Ratio IC50 (A549 [1]): 1.5 | Activity (HeLa [2]): tde | Ratio IC50 (CCRF-CEM [3]): 0.4 | Activity (HeLa [4]): Active | selectivity ratio [5]: 2000 | Ratio IC50 (A549 [6]): 2 | IC50 (MCF7 [7]): 0.7 nM | Activity (HeLa [8]): inactive | Activity (HT-29 [9]): Active | IC50 (CCRF-CEM [10]): 3.2 nM | IC50 [11]: 1.3 nM | Activity (HeLa [12]): Active | Activity (Mus musculus): Toxic | Activity (HeLa [13]): Active | inhibition (Bos taurus [14]): 98% | Ratio IC50 (Jurkat [15]): 2 | Activity (HeLa [16]): Dose-dependent effect | Activity (HeLa [17]): Active | Ratio IC50 (MCF7 [18]): 2 | Activity (HeLa [19]): Active | Activity (Jurkat [20]): Dose-dependent effect | Activity (HT-29 [21]): >80% | Activity (Jurkat [22]): >80% | inhibition (Bos taurus [23]): 85% | Activity (HT-29 [24]): Dose-dependent effect | Activity (HeLa [25]): Active | IC50 (HeLa [26]): 0.28 nM | Activity (HeLa [27]): Active | Ratio IC50 (HL-60): 2

Source: ChEMBL document CHEMBL2331329, “Synthesis and biological evaluation of 2-(alkoxycarbonyl)-3-anilinobenzo[b]thiophenes and thieno[2,3-b]pyridines as new potent anticancer agents” (J Med Chem, 2013)
